The values below come from the RNAGym collection of RNA variant scans (doi:10.1126/science.aae0568).

Fewer inactive variants are shown than the library holds.

The chains are these.
B1: tRNA (parent)
chain: GUUCCGUUGGCGUAAUGGUAACGCGUCUCCCUCCUAAGGAGAAGACUGCGGGUUCGAGUCCCGUACGGAACG

The data set covers variants of B1. Description: yeast fitness relative to wild type (ratio to wild type); higher = fitter; tRNA-Arg(CCU), competitive growth, 37 C, YPD. The method in brief: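 For this measurement, the tRNA-Arg(CCU) gene was varied by chemical synthesis at a 3% per-site mutation rate across 69 sites, and each variant was placed at the native genomic locus in Saccharomyces cerevisiae. The pooled strains went through a 24-hour competition in YPD at 37°C in six parallel replicates, with amplicons from start and end populations read by 100-nucleotide paired-end sequencing. Darwinian fitness relative to wild type followed from the change in each genotype's frequency. Genotypes needed ≥ 100 starting reads, and estimates < 0.5 were set to 0.5.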
As to U35A A36G A40U A42U C55G, the yeast fitness was not above 0.5.
Under C34U G52A U54A C66U A69C stands not above 0.5; under C34U U53A, not above 0.5; under C34U G48C, 0.674.
Consider U35A C55A, for which the yeast fitness is not above 0.5.
In the case of U35A C55U, the yeast fitness amounted to 0.564.
Under U35C A36C A40U C61G A69C A70C stands not above 0.5.
Under U35C A36C A40U C61G stands not above 0.5; under C34U G67A G68C, 0.653.
As to U35A A40U G41C C49A, the yeast fitness is not above 0.5.
Turning to C34U G44A C49A G56C C62A A65C, the yeast fitness is not above 0.5.
Under C34U G38A C61G stands not above 0.5; under U35A A65U, 0.757.
Under U35A A65C stands 0.781; under C34U G39A U47C G56A, not above 0.5.
Under C34U C62A C66U stands not above 0.5; under U35A G67C, 0.657.
U35A G67A: the yeast fitness worked out at 0.714.
Consider C34U C55U C66U, for which the yeast fitness turned out to be 0.532.
Under U35C A36G G58A G67A stands not above 0.5.
Under C34U G52A stands 0.618; under C34U C55U G63C, not above 0.5; under U35A A36U A45C, 0.531.
As for U35C A36U A40U C55U A57C, the yeast fitness is 0.865.
Regarding C34U U35G G38A C62U A65C, the yeast fitness was not above 0.5.
Regarding C34U C55A A70U, the yeast fitness was 0.619.
Under U35A G56A stands 0.817; under C34U U53C C55U, not above 0.5; under C34U G68A, 0.774.
As for U35C A42C G52C U53C G68U, the yeast fitness was not above 0.5.
Turning to C34U G58C G63A A70C, the yeast fitness was not above 0.5.
Under U35A A43C stands 0.636; under C34U C49U C61A, not above 0.5.
Under C34U G39C C49G stands not above 0.5; under C34U G68U A69C, not above 0.5.
Under C34U U47C stands 0.67; under C34U U47A, 0.621; under U35C A57C, 0.609.
Take U35C A57G: the yeast fitness worked out at 0.739.
Under U35A A45G stands 0.759; under C34U C55G G63A, not above 0.5.
Under C34U C55U C60A stands not above 0.5; under C34U C55U G67C, 0.558.
Under U35C A42C G52C stands not above 0.5; under U35A U53C A57C, not above 0.5.
With C34U G44C A45G U47G, the yeast fitness was not above 0.5.
With U35C A37C, the yeast fitness was found to be 0.817.
Consider U35A A36G, for which the yeast fitness turned out to be 0.65.
Under C34U C49A A69C stands not above 0.5; under C34U G67C, 0.723.
Under U35C A42U C62G stands 0.546; under C34U C49A G67A, not above 0.5.
Under C34U U47C A69U stands 0.506.
As for U35C A40U, the yeast fitness is 0.856.
With U35C A57C G68C, the yeast fitness was not above 0.5.
For U35A A37G A40G A43U A45C, the yeast fitness is not above 0.5.
Regarding C34U C49U C55U, the yeast fitness is not above 0.5.
Turning to C34U G58C C60U C66G, the yeast fitness is not above 0.5.
Under U35A A36U A57G stands not above 0.5; under U35A C62A, not above 0.5; under U35C A45G C49G G56A A65C, not above 0.5.
Under U35A C66U A69U stands not above 0.5; under U35A C61A A70U, not above 0.5.
Consider U35C A65G C66U, for which the yeast fitness turned out to be 0.675.
Under U35C A36C A45C stands 0.522.
Under C34U G41A U47A G58C G63C G67A stands not above 0.5; under U35C A42C A43G G48A, 0.576.
Under C34U U64A stands 0.597; under U35A C60G G67U, not above 0.5; under C34U C61G A70C, 0.528.
With C34U C61G A70U, the yeast fitness is not above 0.5.
In the case of C34U C61G C66U, the yeast fitness was 0.595.
Under U35A A40U A42U C55G stands not above 0.5.
On to U35C A40C C61G, for which the yeast fitness was not above 0.5.
Under U35A A57U A69U stands not above 0.5; under U35A C61U, 0.765.
Under C34U G39A C62U stands 0.607; under C34U U35A A57C G58A A70U, 0.586; under U35C A36G A45C, 0.825.
Turning to U35A C49G G58A C60A, the yeast fitness was not above 0.5.
For U35A U47C, the yeast fitness stood at 0.589.
Under U35A C46A C49G stands not above 0.5; under C34U A69U A70C, 0.541; under C34U C46G A70U, 0.601.
Under U35C A42C A43G stands 0.617.
Under C34U C60G A70C stands not above 0.5.
With C34U G50A, the yeast fitness turned out to be 0.67.
With C34U C46G A65U, the yeast fitness worked out at 0.563.
For U35A C55A C66A, the yeast fitness is not above 0.5.
As for U35A G48A, the yeast fitness came out at 0.644.
Under C34U U35A C49G stands 0.57; under C34U U35C A70C, not above 0.5.
Under C34U G58C C61A A69U stands not above 0.5; under C34U A65C G67C, not above 0.5.
Under U35C A42G C55A stands not above 0.5; under C34U G38A G44C, not above 0.5.
Turning to U35A G52A U59C C66A G67A, the yeast fitness is not above 0.5.
Under C34U C66U A69U stands not above 0.5; under C34U U47G G58C, 0.518.
Under C34U U35C A45G U54A stands 0.704; under C34U G41C, 0.768.
Under C34U U35C A40G U47C stands not above 0.5.
On to U35A G63C, for which the yeast fitness was 0.56.
Consider U35A A43C C46U, for which the yeast fitness was not above 0.5.
Under U35A C46A C49G G52A C60U A69G stands not above 0.5; under C34U C46A C62U, 0.682.
On to C34U G58C A70C, for which the yeast fitness was not above 0.5.
Under U35A A42G stands 0.681; under U35C A65G, 0.945.
Under U35C A65U stands 0.739; under C34U G56C, 0.51.
Under U35A A36G G48A C49U stands not above 0.5.
C34U C55U A65U: the yeast fitness came out at 0.607.
U35A A57C U64A G68A: the yeast fitness was not above 0.5.
Under C34U U54C A70U stands not above 0.5; under U35C A45U G68A, 0.668; under U35A U47C C49U C62A A69G, 0.718.
Under C34U G38A stands 0.689; under C34U C49U U53C, not above 0.5.
On to U35A A65G C66U, for which the yeast fitness came out at 0.675.
On to U35A C60U, for which the yeast fitness is not above 0.5.
Under U35A C60A stands 0.535; under C34U C49A, 0.585; under C34U G44C G56A, not above 0.5.
Under U35C A69U stands 0.949.
Under U35C A69C stands 0.943.
As to C34U U47A A70U, the yeast fitness turned out to be 0.534.
Under C34U U47A C66U stands not above 0.5; under U35A G68U, 0.6; under C34U U54C, 0.569.
Under C34U U54G stands 0.612.
As for C34U C66U, the yeast fitness was 0.555.
Turning to C34U C49A G52A, the yeast fitness was 0.59.
With C34U G38C C55A U64C, the yeast fitness was not above 0.5.
C34U C55A C62U C66U: the yeast fitness was not above 0.5.
As to C34U G63C, the yeast fitness was not above 0.5.
For the variant U35A U54G, the yeast fitness is not above 0.5.
Under U35A G51C A57U stands 0.539.
Under U35A A70C stands 0.769; under U35A A70G, 0.588.
Regarding U35A A70U, the yeast fitness was found to be 0.787.
Consider C34U C46A G50C, for which the yeast fitness was not above 0.5.
Regarding U35A G50A A69U, the yeast fitness turned out to be 0.621.
Under U35A C62A C66G stands 0.66; under U35C A42G, 0.761.
Under C34U G48C C66U stands 0.635; under U35A U59G, 0.62; under U35A U59A, 0.591.
Under C34U G56A G67A stands not above 0.5; under C34U C46A, 0.714; under C34U C46G, 0.705.
Turning to C34U U35A, the yeast fitness was not above 0.5.
Under U35C A43G U54C stands not above 0.5.
Under C34U G41A C49G stands 0.535; under U35A C60G C62G, not above 0.5.
Under C34U U35C A69U stands not above 0.5; under C34U U53C A69C, not above 0.5; under U35A A37G, not above 0.5.
For C34U G44C A45C C66A, the yeast fitness turned out to be 0.591.
Under C34U G51A stands 0.547; under U35C A45C C49A, not above 0.5.
Under U35C A36U stands 0.603.
Under U35A A57C stands not above 0.5; under C34U C60G, 0.716.
For C34U U54C A69U, the yeast fitness is not above 0.5.
In the case of U35C A37U A43C C46U C49U G68A, the yeast fitness was not above 0.5.
Under C34U G44C U53C stands not above 0.5.
